From the EternaBench riboswitch data

System: MS2 coat protein
Test: apparent Kd, MS2 coat protein; higher = weaker binding; RNA-MaP array; FMN 200 µM where present
Outline: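 Stalled E. coli RNA polymerase transcribed each design on Illumina sequencing-chip clusters. The clusters were titrated with SNAP-549-labelled MS2 coat protein, starting at 0.7 or 1.5 nM and doubling up to 3 µM, first without ligand and then with constant ligand, in 100 mM Tris-HCl pH 7.5, 80 mM KCl, 4 mM MgCl2, BSA, DTT, yeast tRNA and Tween-20. Green signal was normalised to red-channel RNA signal and to the control-cluster median Fmax. The apparent Kd is the median of filtered binding-curve fits made for each cluster.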

[1] = designed as: ON switch for flavin mononucleotide, no ligand
[2] = ligand present: flavin mononucleotide, designed as: ON switch for flavin mononucleotide
[3] = designed as: OFF switch for flavin mononucleotide, no ligand
[4] = ligand present: flavin mononucleotide, designed as: OFF switch for flavin mononucleotide

GCUAUCGGGUGAGGAUAUAUGAUUGUGAUUAAAAUAGAAGGCAUCUCAGAAGACAUGAGGAUCACCCAUGUAGUUAAGAUGGCC
apparent Kd [1]: 14.6 nM
apparent Kd [2]: 11.4 nM

UUGGACGUCGUAGGAUCUGUAGGAUAUUCCUACAUGAGGAUCACCCAUGUUGACAUGGAAGAAGGACAGAAGGACGAUGUCCAU
apparent Kd [1]: 6.35 nM
apparent Kd [2]: 3.7 nM

GCGUUGUACGAGAAGGCCAAUACAUGAGGAUCACCCAUGUUAAGUUGUUUUGGAGGAUAUCGAUCACCUACAAUAAUGCAACGC
apparent Kd [3]: 6.83 nM
apparent Kd [4]: 5.9 nM

UUUAUGUGAGGAUAUAGUACUCCUUCUAUUAUUAUUGAGUACUAGAAGGCACAUGAGGAUCACCCAUGUAGUAC
apparent Kd [3]: 30 nM
apparent Kd [4]: 48.3 nM

AUUAUUUUCGAAGGAUAUGGAUACAUGAGGAUCACCCAUGUAUAAAAUGUGAUCAAUUAUAUGAUCCAGAAGGUCGUUGUUUAU
apparent Kd [3]: 80.8 nM
apparent Kd [4]: 257 nM

UAAUAGUAUGUUAGGAUAUGCUGGUCCUUGGAUCAGCAGAAGGAACAUGAGGAUCACCCAUGUAGACUAUUUUA
apparent Kd [3]: 15.5 nM
apparent Kd [4]: 30 nM

UCCACUGCUGAGAAGGGAUCCGUGUGGUUCGAAUCAGGAUAUCGAUACAGUGCAGCAUGAGGACAUGAGGAUCACCCAUGUAUU
apparent Kd [1]: 16 nM
apparent Kd [2]: 13 nM

GUAGCAUAGGGAGGAUAUUCAUAUAAUAAAUAAACAUGAGGAUCACCCAUGUGGCGAAAGCCUUGGGAGAAGGCCCAAUGCUAC
apparent Kd [1]: 866 nM
apparent Kd [2]: 36.2 nM

AGUCGGAGCAGAGGAUAUACAUGAGGAUCACCCAUGUAAAUGGAAUAAGACUGGAAACAGUCAAUGUAGAAGGCUGCUCCGACA
apparent Kd [3]: 68.5 nM
apparent Kd [4]: 673 nM

UACUGACAUGAGGAUCACCCAUGUGAGGAUAUUCUCCUGCUAAAUUAAUGGUGGGUGUGAAGAAGGCACAAGGA
apparent Kd [3]: 37.3 nM
apparent Kd [4]: 120 nM

UUAUGUUAUGUAGGAUAUCACUUUAAUUGAUUAAUAUAUGAAUAUUGAAUUUGAGAAGGACAUUUACAUGAGGAUCACCCAUGU
apparent Kd [3]: 16.2 nM
apparent Kd [4]: 13.6 nM

GCCUUAUCGGUCAGGAUAUACAUUUGUUAGUUGUUGUAGAAGGGACAUGAGGAUCACCCAUGUACAUUACAUUG
apparent Kd [3]: 22.4 nM
apparent Kd [4]: 40.3 nM

AUUGUUCGAGAGAAGGGAACAUGAGGAUCACCCAUGUUACCUCACCCGGUGACGGAACUCCAAGUUCAGGAUAUCUCGAGCGAU
apparent Kd [3]: 7.64 nM
apparent Kd [4]: 16 nM

GGGUACAUCGGAGGAUAUCAUGUAAAUACAUGAGGAUCACCCAUGUCGAUGGAGACAUCGGAGGUUGAGAAGGCCGAUGUACCG
apparent Kd [1]: 961 nM
apparent Kd [2]: 18.5 nM

GACUUGUUAGGAUAUCUUACAUUUGCAUCAUAGUAACCUUUGGAGAAGGGACAUGAGGAUCACCCAUGUUUGGU
apparent Kd [3]: 62.3 nM
apparent Kd [4]: 53.5 nM

AAGACAUGAGGAUCACCCAUGUAAAGACCGGUCGAUCAAGGUGAGGAUAUACAAUAAUUGAUAGGGUAGAAGGCACUGGGUUGA
apparent Kd [1]: 286 nM
apparent Kd [2]: 148 nM

UUACUAUUGGAGAAGGGUCGAUCAUAUAGAAUGGCAGGAUAUCCAACAUGAGGAUCACCCAUGUUUCACCCAUAUGAGGAUCAC
apparent Kd [3]: 116 nM
apparent Kd [4]: 44.9 nM

GCCAUCGCAUGAGGAUAUGCUCCGGUUUCCGGAGCAGAAGGCAUGUCGUAAGACAUGAGGAUCACCCAUGUAGUCAAGAUGGCA
apparent Kd [1]: 912 nM
apparent Kd [2]: 41.5 nM

CCGAAUAUGCAGGAUAUCGUAUCGGAAACGAUACGAGAAGGGUAAACAUGAGGAUCACCCAUGUUCCUUAACGG
apparent Kd [3]: 20.6 nM
apparent Kd [4]: 22.2 nM

AUAAUGCGAGGAUAUACAUGAGGAUCACCCAUGUAAUUCCAUCGGAGAGCCACAUUUCGUAGAAGGUGCAUUUA
apparent Kd [3]: 15.4 nM
apparent Kd [4]: 15.4 nM

CAGCUCUGAGGAUAUCCAUCCUCCUACAUGAGGAUCACCCAUGUUUCCCUCUGGGUUUUCGGAGAAGGCAGUUUUU
apparent Kd [3]: 248 nM
apparent Kd [4]: 425 nM

GACUAGGCAGGAUAUACAUGAGGAUCACCCAUGUGUCUGCGUUAAGCACGUGAAGACGGUAGAAGGGCCUUCAC
apparent Kd [3]: 11.6 nM
apparent Kd [4]: 13.5 nM

UUGGGACUAUCAGGAUAUGGUGUAGCCCAGUAAAGGACAUGAGGAUCACCCAUGUACCAUUGGUACCAGAAGGGAUGAUCCUAC
apparent Kd [1]: 18.4 nM
apparent Kd [2]: 14.8 nM

CCGUCAAUCGAGAAGGGCCUAUGUGCUACAUCGGCAGGAUAUCGACAUGAGGAUCACCCAUGUUGGCGAUCCUUUUUGGCGGAC
apparent Kd [3]: 156 nM
apparent Kd [4]: 24.1 nM

UAGGGCUUGGGCAGAAGGGUUACAUGAGGAUCACCCAUGUACAGAAGGAGAGCCUUGGGAAAGCUCUAGGAUAUGUCUAUGGGU
apparent Kd [3]: 9.93 nM
apparent Kd [4]: 6.66 nM

CGAUGUUAUGUCAGGAUAUGCAUUGCGAAAGCGAUGCAGAAGGGACAUGAGGAUCACCCAUGUCCUAACCAUCG
apparent Kd [3]: 12.3 nM
apparent Kd [4]: 18.8 nM

GUAGCAUUAUAAGGAUAUUCAUACCGGAAACGGACAUGAGGAUCACCCAUGUGGCGAAAGCCUUGGGAGAAGGUAUUAUGCUAC
apparent Kd [1]: 537 nM
apparent Kd [2]: 24.9 nM

UUACUAUUACAGAAGGUUAAAUAAUAUAUAAAUGAAGGAUAUGUGACAUGAGGAUCACCCAUGUUUCACCCACAUGAGGAUCAC
apparent Kd [3]: 12.1 nM
apparent Kd [4]: 13.3 nM
